Data on 3 compounds can be found in ChEMBL document CHEMBL1130028, “A comparison of structure-activity relationships between spermidine and spermine analogue antineoplastics” (J Med Chem, 1997).

A short description of data set [1]: Effect on ornithine decarboxylase (ODC) tested at 1 uM at 4 hour in L1210 cells. The data set is classed as functional, Mus musculus. An outline of the steps: (§1)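 L1210 cells were exposed to 1 μM analogue, for 4 h (ODC) or 6 h (AdoMetDC). Activity was measured as 14CO2 released from [14C]carboxyl-labelled L-ornithine (ODC) or S-adenosyl-L-methionine (AdoMetDC) and given as percent of untreated control. Each run included DEHSPM-treated positive controls. Values are the mean of at least three experiments.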

In data set [2] the test system is L1210. The data set can be described thus: Percentage of putrescine after 48 hr exposure to the compound (10 uM ) in L1210 cells. Format: functional, Mus musculus. An outline of the steps:
(§2)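 Log-phase L1210 cells were treated for 48 h with analogue at two concentrations. Cells were washed twice in cold RPMI-1640 and extracted with 0.6 N HClO4. Putrescine, spermidine and spermine were quantified by HPLC of dansyl derivatives and given as percent of untreated controls. Runs were in triplicate with untreated controls.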

The subject of data set [3] is L1210. The data set can be described thus: Percentage of spermidine after 48 hr of exposure to the compound (10 uM ) in L1210 cells. Format: functional, Mus musculus. An outline of the steps: as §2
Data set [4] relates to L1210. Briefly: Percentage of spermidine after 48 hr of exposure to the compound (2 uM ) in L1210 cells. The data set is classed as functional, Mus musculus. In outline:
as §2

Data set [5] deals with L1210. Briefly: Intracellular levels in L1210 cells following 500 uM exposure. Format: functional, Mus musculus. An outline of the steps: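 L1210 cells were grown 48 h in medium containing 500 μM analogue. Cellular contents were analysed by HPLC of dansyl derivatives and given as pmol/10^6 cells, as parent drug and metabolites with the % of total drug in the cell.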
For data set [6], the system named is L1210. Briefly: Percentage of putrescine after 48 hr exposure to the compound (2 uM ) in L1210 cells. The data set is classed as functional, Mus musculus. In outline: as §2
In data set [7] the test system is L1210. Briefly: Growth inhibitory activity against L1210 cells (48h). Format: functional, cell-based. The following applies: Mus musculus, L1210, 48 h. In outline: (§3)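 Murine L1210 leukemia cells were kept in log growth in RPMI-1640 with 10% fetal calf serum or NuSerum, HEPES-MOPS buffer and 1 mM aminoguanidine. IC50 is the concentration giving 50% of untreated control growth, as the mean of at least two experiments.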

Data set [8] concerns L1210. The data set can be described thus: Growth inhibitory activity against L1210 cells (96h). The following applies: Mus musculus, L1210, 96 h. The data set is classed as functional, cell-based. An outline of the steps: as §3
Data set [9] concerns the target Spermidine/spermine N(1)-acetyltransferase (SAT) (Mus musculus) (UniProt Q6P8J2+P48026). The data set can be described thus: Effect on Spermidine/Spermine-Acetyltransferase (SSAT ) at 10 uM at 48 hour in L1210 cells. Format: functional, cell-based. In outline:
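L1210 cells were exposed to 10 μM triamine for 48 h. SSAT activity was taken as [14C]N1-acetylspermidine formed from spermidine and [14C]acetyl-CoA, given as percent of untreated control. DENSPM-treated cells served as positive control. Values are the mean of at least three experiments.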

The nature of data set [10]: Binding affinity values for polyamine transporter was determined.
The target of data set [11] is T1, S-adenosylmethionine decarboxylase proenzyme 1 (Mus musculus) (UniProt P0DMN7).
T1 sequence (whole entry): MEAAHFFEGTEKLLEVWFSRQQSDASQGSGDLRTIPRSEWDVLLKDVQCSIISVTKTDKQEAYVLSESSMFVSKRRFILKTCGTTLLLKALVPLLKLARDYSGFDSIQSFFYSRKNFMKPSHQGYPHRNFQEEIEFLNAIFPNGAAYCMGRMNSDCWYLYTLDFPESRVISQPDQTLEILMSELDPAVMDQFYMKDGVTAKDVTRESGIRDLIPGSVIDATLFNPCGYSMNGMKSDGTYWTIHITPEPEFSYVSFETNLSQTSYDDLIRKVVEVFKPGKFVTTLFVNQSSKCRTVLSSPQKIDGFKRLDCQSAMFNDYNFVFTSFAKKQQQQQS
Briefly: Effect on S-Adenosyl-methionine decarboxylase (AdoMetDC) tested at 1 uM at 6 hour in L1210 cells. Format: functional, cell-based. In outline: as §1

Data set [12] has as its system L1210. The data set can be described thus: Percentage of putrescine after 48 hr exposure to the compound (15(1.5)uM ) in L1210 cells. The data set is classed as functional, Mus musculus. An outline of the steps:
as §2

The test system of data set [13] is L1210. Briefly: Percentage of spermidine after 48 hr of exposure to the compound (15(1.5)uM ) in L1210 cells. The data set is classed as functional, Mus musculus. In outline: as §2
Data set [14] has as its system L1210. Briefly: Percentage of spermidine after 48 hr of exposure to the compound (3(0.3)uM ) in L1210 cells. Format: functional, Mus musculus. In outline:
as §2

For data set [15], the system named is L1210. Briefly: Percentage of spermine after 48 hr exposure to the compound (15(1.5)uM ) in L1210 cells. Format: functional, Mus musculus. An outline of the steps:
as §2

The subject of data set [16] is L1210. Briefly: Percentage of spermine after 48 hr exposure to the compound (3(0.3)uM ) in L1210 cells. Format: functional, Mus musculus. In outline: as §2
In data set [17] the test system is L1210. Briefly: Percentage of putrescine after 48 hr exposure to the compound (3(0.3)uM ) in L1210 cells. Format: functional, Mus musculus. An outline of the steps: as §2
A short description of data set [18]: The chronic lethal dose administered as intraperitoneal injection. The data set is classed as ADME. The conditions noted are these: mouse, ip. In outline: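 Female CD-1 mice, 10–12 weeks old. Analogue given as hydrochloride salt by ip injection three times daily for 6 days (18 doses). Appetite, weight and appearance monitored daily, and lethality scored 10 days after the final dose.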

Data set [19] deals with L1210. Briefly: Percentage of spermine after 48 hr exposure to the compound (500(150)uM ) in L1210 cells. Format: functional, Mus musculus. An outline of the steps:
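Log-phase murine L1210 leukemia cells (RPMI-1640, 10% fetal calf serum or NuSerum, HEPES-MOPS buffer, 1 mM aminoguanidine) exposed 48 h to analogue at two concentrations. Cells washed twice in cold RPMI-1640 and extracted with 0.6 N HClO4. Spermine in extracts quantified by HPLC of DANSYL derivatives and expressed as percent of untreated controls. Triplicate flasks per condition.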

Data set [20] deals with L1210. Briefly: Percentage of spermine after 48 hr exposure to the compound (100(30)uM ) in L1210 cells. Format: functional, Mus musculus. An outline of the steps:
as §2

Data set [21] concerns L1210. Briefly: Percentage of putrescine after 48 hr exposure to the compound (100(30)uM ) in L1210 cells. The data set is classed as functional, Mus musculus. In outline:
as §2

Data set [22] has as its system L1210. Briefly: Percentage of spermidine after 48 hr of exposure to the compound (100(30)uM ) in L1210 cells. Format: functional, Mus musculus. An outline of the steps: as §2
In data set [23] the test system is L1210. Briefly: Percentage of spermidine after 48 hr of exposure to the compound (500(150)uM ) in L1210 cells. The data set is classed as functional, Mus musculus. An outline of the steps:
as §2

For data set [24], the system named is L1210. Briefly: Percentage of putrescine after 48 hr exposure to the compound (500(150)uM ) in L1210 cells. The data set is classed as functional, Mus musculus. An outline of the steps: as §2

As a reminder, the IC50 is the point on the concentration scale where inhibition reaches its midpoint. High values mean weaker potency in that assay, low ones greater potency in that assay. Broadly, the Ki is the dissociation constant of the complex between target and ligand, obtained from inhibition or displacement. High values mean weaker binding, low ones tighter binding. As usually defined, the LD50 is the dose at which mortality reaches 50%.

Sequence of Spermidine/spermine N(1)-acetyltransferase (SAT) (Mus musculus) (P48026 whole entry, looked up): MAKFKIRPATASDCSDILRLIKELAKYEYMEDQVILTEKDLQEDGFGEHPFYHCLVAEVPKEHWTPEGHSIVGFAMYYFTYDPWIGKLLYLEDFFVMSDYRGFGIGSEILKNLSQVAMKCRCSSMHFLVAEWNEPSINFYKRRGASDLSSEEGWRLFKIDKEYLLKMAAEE
Sequence of Spermidine/spermine N(1)-acetyltransferase (SAT) (Mus musculus) (Q6P8J2 whole entry, looked up): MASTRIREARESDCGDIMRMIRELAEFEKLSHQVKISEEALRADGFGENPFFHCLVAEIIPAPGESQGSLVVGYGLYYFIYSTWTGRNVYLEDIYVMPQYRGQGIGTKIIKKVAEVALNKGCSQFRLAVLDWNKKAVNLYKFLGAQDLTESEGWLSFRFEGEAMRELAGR

With `CNCCCCCNCCCCNC`, in data set [1], the ODC came to 56%. In addition, the Polyamine in the data set on L1210 [2] worked out at 0%; in the data set on L1210 [3] it was 18%; with L1210 [4], 33%; in the data set on L1210 [6] it was 0%. The “Picoequivalents of amine/10e6 cells” value in the data set with L1210 [5] was 20810. Further, the IC50 in the data set on L1210 [7] stood at 2 µM; in the data set with L1210 [8], 0.12 µM. The SSAT in data set [9] was determined as 130%. In addition, the Ki in [10] amounted to 21 µM. Besides, in data set [11], the AdoMetDC is 71%.
As to `CCNCCCCCNCCCCNCC`, the ODC in [1] was 100%. The Polyamine is listed as 0% in the data set on L1210 [12]; 18% with L1210 [13]; 47% with L1210 [14]; 98% in the data set on L1210 [15]; 99% with L1210 [16]; 0% in the data set with L1210 [17]. In addition, the “Picoequivalents of amine/10e6 cells” value in the data set on L1210 [5] came to 14590. The IC50 in the data set with L1210 [7] was 4.5 µM; with L1210 [8], 0.2 µM. The SSAT in data set [9] was found to be 120%. The compound also showed a Ki in [10] of 64 µM. In data set [18], this compound had an LD50 of 375 mg/kg/day. For the same compound, in data set [11], the AdoMetDC came to 70%.
As to `CCNCCCCNCCCNCC`, the Polyamine with L1210 [19] turned out to be 55%; in the data set on L1210 [20], 74%; with L1210 [21], 0%; with L1210 [22], 5%; in the data set on L1210 [23], 0%; with L1210 [24] it was 0%. In data set [1], this compound yielded an ODC of 30%. Moreover, in the data set with L1210 [5], the “Picoequivalents of amine/10e6 cells” value stood at 14050. Also, the IC50 with L1210 [7] was 100 µM; in the data set with L1210 [8], 0.7 µM. This compound returned an SSAT in data set [9] of 1380%. For the same compound, the Ki in [10] turned out to be 19 µM. In data set [18], this compound had an LD50 of 426 mg/kg/day. The compound also came in with an AdoMetDC in data set [11] of 68%.
